In ChEMBL document CHEMBL4145654, “Structure-Based Discovery of CF53 as a Potent and Orally Bioavailable Bromodomain and Extra-Terminal (BET) Bromodomain Inhibitor” (J Med Chem, 2018):

Assays:
[1] = molecular target: Histone acetyltransferase KAT2B (Homo sapiens, UniProt Q92831); assay: Binding affinity to human PCAF (G715 to D831 residues) expressed in bacterial expression system by BROMOScan assay
[2] = species on record: Homo sapiens; assay: Selectivity index, ratio of Kd for human CECR2 (P423 to D543 residues) to Kd for human BRDT bromodomain 1 (N21 to E137 residues)
[3] = molecular target: T1, Bromodomain testis-specific protein (Homo sapiens, UniProt Q58F21); assay: Binding affinity to human BRDT bromodomain 1 (N21 to E137 residues) expressed in bacterial expression system by BROMOscan assay
[4] = species on record: Homo sapiens; assay: Selectivity index, ratio of Kd for human EP300 (A1040 to G1161 residues) to Kd for human BRDT bromodomain 2 (K250 to E382 residues)
[5] = molecular target: Bromodomain adjacent to zinc finger domain protein 2B (Homo sapiens, UniProt Q9UIF8); assay: Binding affinity to human BAZ2B (S2054 to S2168 residues) expressed in bacterial expression system by BROMOScan assay
Sequence of Bromodomain adjacent to zinc finger domain protein 2B (Q9UIF8 whole entry, the tested form may be a part): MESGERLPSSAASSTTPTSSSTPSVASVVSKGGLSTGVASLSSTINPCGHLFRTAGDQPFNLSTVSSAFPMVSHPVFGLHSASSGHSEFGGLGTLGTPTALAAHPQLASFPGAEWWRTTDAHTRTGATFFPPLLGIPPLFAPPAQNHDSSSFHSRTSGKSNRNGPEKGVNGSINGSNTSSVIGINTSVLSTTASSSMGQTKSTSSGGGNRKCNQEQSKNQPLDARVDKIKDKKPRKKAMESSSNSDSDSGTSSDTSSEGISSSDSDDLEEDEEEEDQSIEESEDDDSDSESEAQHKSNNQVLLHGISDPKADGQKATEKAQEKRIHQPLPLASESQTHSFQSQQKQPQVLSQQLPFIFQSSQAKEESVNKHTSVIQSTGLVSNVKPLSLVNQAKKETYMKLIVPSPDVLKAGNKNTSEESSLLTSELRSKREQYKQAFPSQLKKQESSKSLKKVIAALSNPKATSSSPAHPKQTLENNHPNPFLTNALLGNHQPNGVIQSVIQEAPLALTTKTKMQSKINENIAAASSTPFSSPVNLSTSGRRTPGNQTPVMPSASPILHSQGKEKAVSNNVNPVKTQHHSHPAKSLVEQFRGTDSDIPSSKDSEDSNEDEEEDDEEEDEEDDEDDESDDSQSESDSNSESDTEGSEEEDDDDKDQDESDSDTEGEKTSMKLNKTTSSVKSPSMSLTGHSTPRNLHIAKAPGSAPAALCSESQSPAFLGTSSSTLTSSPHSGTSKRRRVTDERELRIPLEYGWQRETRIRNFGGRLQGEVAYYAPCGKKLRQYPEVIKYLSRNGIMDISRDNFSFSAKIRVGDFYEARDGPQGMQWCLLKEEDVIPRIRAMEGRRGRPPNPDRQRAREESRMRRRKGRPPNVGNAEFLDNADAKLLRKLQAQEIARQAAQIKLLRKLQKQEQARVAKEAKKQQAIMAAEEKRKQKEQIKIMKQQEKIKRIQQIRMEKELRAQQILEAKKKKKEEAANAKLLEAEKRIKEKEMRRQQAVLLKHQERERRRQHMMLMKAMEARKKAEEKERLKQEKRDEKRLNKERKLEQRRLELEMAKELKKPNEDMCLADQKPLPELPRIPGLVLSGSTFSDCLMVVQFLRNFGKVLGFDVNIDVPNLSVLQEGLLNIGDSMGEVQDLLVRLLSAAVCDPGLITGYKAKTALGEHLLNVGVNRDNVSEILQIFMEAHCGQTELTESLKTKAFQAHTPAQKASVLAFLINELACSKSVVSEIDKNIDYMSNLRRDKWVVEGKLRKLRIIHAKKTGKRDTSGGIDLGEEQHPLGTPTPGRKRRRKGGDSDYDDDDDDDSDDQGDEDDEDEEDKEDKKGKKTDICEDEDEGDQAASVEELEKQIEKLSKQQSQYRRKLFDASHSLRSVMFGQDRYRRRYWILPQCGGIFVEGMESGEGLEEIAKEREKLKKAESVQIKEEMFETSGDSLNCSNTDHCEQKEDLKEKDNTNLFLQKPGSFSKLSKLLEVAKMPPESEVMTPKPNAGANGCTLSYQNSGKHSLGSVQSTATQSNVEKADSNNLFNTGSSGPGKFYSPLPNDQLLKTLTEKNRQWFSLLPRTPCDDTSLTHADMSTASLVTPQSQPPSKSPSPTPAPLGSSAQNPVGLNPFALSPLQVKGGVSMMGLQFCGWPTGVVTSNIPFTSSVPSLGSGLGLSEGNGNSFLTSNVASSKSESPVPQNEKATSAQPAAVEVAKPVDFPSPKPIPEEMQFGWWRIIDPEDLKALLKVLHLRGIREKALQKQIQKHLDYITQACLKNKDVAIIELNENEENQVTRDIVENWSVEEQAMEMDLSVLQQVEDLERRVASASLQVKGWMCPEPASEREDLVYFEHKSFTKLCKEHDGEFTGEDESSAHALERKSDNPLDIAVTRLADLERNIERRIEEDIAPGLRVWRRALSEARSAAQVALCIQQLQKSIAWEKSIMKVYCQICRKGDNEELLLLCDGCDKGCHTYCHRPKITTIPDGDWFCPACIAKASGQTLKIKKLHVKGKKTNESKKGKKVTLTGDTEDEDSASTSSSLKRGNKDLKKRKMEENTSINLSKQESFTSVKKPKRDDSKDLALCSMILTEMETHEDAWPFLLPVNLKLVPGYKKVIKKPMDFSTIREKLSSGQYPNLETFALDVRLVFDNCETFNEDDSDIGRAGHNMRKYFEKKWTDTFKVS

[6] = molecular target: T1, Bromodomain testis-specific protein; assay: Binding affinity to human BRDT bromodomain 2 (K250 to E382 residues) expressed in bacterial expression system by BROMOscan assay
[7] = molecular target: Histone acetyltransferase KAT2A (Homo sapiens, UniProt Q92830); assay: Binding affinity to human GCN5L2 (E726 to K837 residues) expressed in bacterial expression system by BROMOScan assay
[8] = Plasma concentration in SCID mouse xenografted with human MDA-MB-231 cells at 50 mg/kg administered via oral gavage measured after 6 hrs; type: ADME, organism-based
In short: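 SCID mice carrying MDA-MB-231 tumors dosed orally at 50 mg/kg. Plasma drug level determined by LC-MS/MS (positive-ion MRM, C18 column, formic acid/acetonitrile gradient). Value is the mean from two mice per time point.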

[9] = tested on: MDA-MB-231; assay: Antitumor activity against human MDA-MB-231 cells xenografted in SCID mouse assessed as tumor growth inhibition at 25 mg/kg administered via oral gavage measured on day 44; type: functional; conditions: MDA-MB-231, po, 1056 h, read-out: TGI
In short: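 SCID mice were implanted subcutaneously on the dorsal side with 5 × 10⁶ MDA-MB-231 or RS4;11 cells in 50% Matrigel, one tumor per mouse. At ca. 100 mm3, mice were randomized to treatment or vehicle groups and dosed by oral gavage. Tumor volume = L × W²/2. Body weight change tracked. p values by two-tailed unpaired t-test.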

[10] = molecular target: Transcription initiation factor TFIID subunit 1 (Homo sapiens, UniProt P21675); assay: Binding affinity to human TAF1 bromodomain 2 (D1521 to D1656 residues) expressed in bacterial expression system by BROMOScan assay
[11] = molecular target: Transcription initiation factor TFIID subunit 1-like (Homo sapiens, UniProt Q8IZX4); assay: Binding affinity to human TAF1L bromodomain 2 (Q1523 to D1654 residues) expressed in bacterial expression system by BROMOScan assay
[12] = molecular target: Bromodomain and PHD finger-containing protein 3 (Homo sapiens, UniProt Q9ULD4); assay: Binding affinity to human BRPF3 (E588 to G701 residues) expressed in bacterial expression system by BROMOScan assay
[13] = tested on: MDA-MB-231; assay: Antitumor activity against human MDA-MB-231 cells xenografted in SCID mouse assessed as tumor growth inhibition at 50 mg/kg administered via oral gavage measured on day 44; type: functional; conditions: MDA-MB-231, po, 1056 h, read-out: TGI
In short: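 Each SCID mouse received a single dorsal subcutaneous tumor of 5 × 10⁶ RS4;11 or MDA-MB-231 cells in 50% Matrigel. At about 100 mm3, mice were randomised to treatment or vehicle control groups. Dosing was by oral gavage at the stated schedules. Tumor volume was L × W²/2, and body weight was tracked. TGI versus vehicle at end of treatment was tested by unpaired two-tailed t-test.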

[14] = molecular target: Chromatin remodeling regulator CECR2 (Homo sapiens, UniProt Q9BXF3); assay: Binding affinity to human CECR2 (P423 to D543 residues) expressed in bacterial expression system by BROMOscan assay
[15] = species on record: Homo sapiens; assay: Selectivity index, ratio of Kd for human EP300 (A1040 to G1161 residues) to Kd for human BRD3 bromodomain 2 (G306 to P416 residues)
[16] = species on record: Homo sapiens; assay: Selectivity index, ratio of Kd for human CREBBP (R1081 to G1197 residues) to Kd for human BRDT bromodomain 2 (K250 to E382 residues)
[17] = molecular target: SWI/SNF-related matrix-associated actin-dependent regulator of chromatin subfamily A member 2 (Homo sapiens, UniProt P51531); assay: Binding affinity to human SMARCA2 (S1377 to Q1486 residues) expressed in bacterial expression system by BROMOScan assay
[18] = tested on: MOLM-13; assay: Growth inhibition of human MOLM13 cells after 4 days by WST-8 assay; type: functional, cell-based; conditions: MOLM-13, 96 h
In short: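 Leukemia cells, used within 3 months of thaw, were seeded at 10 000 cells/well and exposed to serially diluted compound in culture medium for 4 days. WST-8 reagent was added at 10% (v/v) final for 1−3 h, and absorbance was read at 450 nm. Readings were normalized to DMSO-treated cells, and the IC50 was fitted by nonlinear regression.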

[19] = molecular target: Protein polybromo-1 (Homo sapiens, UniProt Q86U86); assay: Binding affinity to human PBRM1 bromodomain 5 (S645 to D766 residues) expressed in bacterial expression system by BROMOScan assay
Sequence of Protein polybromo-1 (Q86U86 whole entry, the tested form may be a part): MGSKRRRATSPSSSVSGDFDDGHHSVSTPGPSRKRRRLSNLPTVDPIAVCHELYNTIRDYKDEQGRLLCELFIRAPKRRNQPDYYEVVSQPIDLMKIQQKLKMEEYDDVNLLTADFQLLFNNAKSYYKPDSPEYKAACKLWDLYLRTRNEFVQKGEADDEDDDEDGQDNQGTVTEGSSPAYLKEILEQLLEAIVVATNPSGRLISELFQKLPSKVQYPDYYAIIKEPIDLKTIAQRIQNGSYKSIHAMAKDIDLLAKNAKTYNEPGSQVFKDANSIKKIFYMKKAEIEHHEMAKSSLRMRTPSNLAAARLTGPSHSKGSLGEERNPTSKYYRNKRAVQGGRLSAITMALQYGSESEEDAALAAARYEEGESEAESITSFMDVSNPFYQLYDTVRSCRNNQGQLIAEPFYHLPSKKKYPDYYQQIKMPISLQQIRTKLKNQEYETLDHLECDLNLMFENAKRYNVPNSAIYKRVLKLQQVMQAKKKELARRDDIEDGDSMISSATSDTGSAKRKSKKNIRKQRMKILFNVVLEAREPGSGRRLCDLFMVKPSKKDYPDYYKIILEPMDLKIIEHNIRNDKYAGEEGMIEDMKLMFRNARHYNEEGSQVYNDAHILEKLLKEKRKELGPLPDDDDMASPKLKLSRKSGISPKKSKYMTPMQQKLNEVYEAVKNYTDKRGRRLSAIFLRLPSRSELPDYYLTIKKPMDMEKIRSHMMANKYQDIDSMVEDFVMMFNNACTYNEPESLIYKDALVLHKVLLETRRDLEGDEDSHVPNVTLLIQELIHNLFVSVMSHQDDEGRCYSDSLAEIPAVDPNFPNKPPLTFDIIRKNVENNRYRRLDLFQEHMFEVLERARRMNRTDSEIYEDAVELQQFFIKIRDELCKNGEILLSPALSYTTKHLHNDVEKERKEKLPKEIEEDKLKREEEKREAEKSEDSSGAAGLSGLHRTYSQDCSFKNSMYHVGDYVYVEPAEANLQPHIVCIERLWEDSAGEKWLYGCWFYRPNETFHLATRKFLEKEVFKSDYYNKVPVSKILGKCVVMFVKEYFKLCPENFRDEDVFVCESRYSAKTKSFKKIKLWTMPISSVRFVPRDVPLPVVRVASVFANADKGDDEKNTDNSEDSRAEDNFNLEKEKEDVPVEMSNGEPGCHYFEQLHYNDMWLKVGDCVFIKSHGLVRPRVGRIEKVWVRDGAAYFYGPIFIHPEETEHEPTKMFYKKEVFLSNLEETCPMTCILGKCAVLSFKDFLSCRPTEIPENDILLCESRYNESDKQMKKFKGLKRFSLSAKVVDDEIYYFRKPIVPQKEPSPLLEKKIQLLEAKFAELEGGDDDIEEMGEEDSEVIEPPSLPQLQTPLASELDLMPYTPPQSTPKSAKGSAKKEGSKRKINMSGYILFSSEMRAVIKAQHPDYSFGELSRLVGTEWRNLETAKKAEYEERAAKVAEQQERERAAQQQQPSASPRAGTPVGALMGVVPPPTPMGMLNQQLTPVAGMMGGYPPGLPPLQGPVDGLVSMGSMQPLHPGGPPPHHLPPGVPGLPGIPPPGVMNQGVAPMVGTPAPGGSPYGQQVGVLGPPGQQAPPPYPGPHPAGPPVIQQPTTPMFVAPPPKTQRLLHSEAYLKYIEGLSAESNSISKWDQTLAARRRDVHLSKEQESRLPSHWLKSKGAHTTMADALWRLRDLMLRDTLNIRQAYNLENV

[20] = species on record: Homo sapiens; assay: Selectivity index, ratio of Kd for human EP300 (A1040 to G1161 residues) to Kd for human BRD2 bromodomain 2 (E348 to D455 residues)
[21] = species on record: Homo sapiens; assay: Selectivity index, ratio of Kd for human CECR2 (P423 to D543 residues) to Kd for human BRD4 bromodomain 1 (N44 to E168 residues)
[22] = molecular target: ATPase family AAA domain-containing protein 2B (Homo sapiens, UniProt Q9ULI0); assay: Binding affinity to human ATAD2B (Q955 to R1082 residues) expressed in bacterial expression system by BROMOScan assay
[23] = species on record: Homo sapiens; assay: Selectivity index, ratio of Kd for human CECR2 (P423 to D543 residues) to Kd for human BRD2 bromodomain 1 (K71 to N194 residues)
[24] = species on record: Homo sapiens; assay: Selectivity index, ratio of Kd for human CECR2 (P423 to D543 residues) to Kd for human BRD2 bromodomain 2 (E348 to D455 residues)
[25] = molecular target: Bromodomain-containing protein 4 (Homo sapiens, UniProt O60885); assay: Binding affinity to human BRD4 bromodomain 2 (K333 to E460 residues) expressed in bacterial expression system by BROMOscan assay
[26] = molecular target: Bromodomain-containing protein 2 (Homo sapiens, UniProt P25440); assay: Binding affinity to human BRD2 bromodomain 2 (E348 to D455 residues) expressed in bacterial expression system by BROMOscan assay
Sequence of Bromodomain-containing protein 2 (P25440 whole entry, the tested form may be a part): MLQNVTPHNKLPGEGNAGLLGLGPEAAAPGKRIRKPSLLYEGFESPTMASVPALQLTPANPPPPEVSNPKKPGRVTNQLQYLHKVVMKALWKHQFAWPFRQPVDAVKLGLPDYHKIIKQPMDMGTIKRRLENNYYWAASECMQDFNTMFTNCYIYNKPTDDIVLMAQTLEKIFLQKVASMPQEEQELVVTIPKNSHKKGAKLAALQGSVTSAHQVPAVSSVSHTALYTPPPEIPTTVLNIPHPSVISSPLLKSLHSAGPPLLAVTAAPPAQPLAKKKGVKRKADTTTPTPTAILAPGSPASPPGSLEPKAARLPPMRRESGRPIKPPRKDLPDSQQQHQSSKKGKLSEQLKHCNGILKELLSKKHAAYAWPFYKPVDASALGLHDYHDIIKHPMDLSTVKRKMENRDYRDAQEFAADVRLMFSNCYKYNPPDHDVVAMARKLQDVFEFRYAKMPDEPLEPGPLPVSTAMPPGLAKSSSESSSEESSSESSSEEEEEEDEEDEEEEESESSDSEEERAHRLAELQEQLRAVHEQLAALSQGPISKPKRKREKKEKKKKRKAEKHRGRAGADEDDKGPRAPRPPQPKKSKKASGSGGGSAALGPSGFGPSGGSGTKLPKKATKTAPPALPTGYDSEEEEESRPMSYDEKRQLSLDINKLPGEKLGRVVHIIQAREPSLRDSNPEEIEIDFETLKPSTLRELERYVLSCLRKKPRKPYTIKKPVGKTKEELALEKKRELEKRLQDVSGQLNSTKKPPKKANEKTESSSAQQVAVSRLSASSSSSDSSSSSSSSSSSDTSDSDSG

[27] = molecular target: SWI/SNF-related matrix-associated actin-dependent regulator of chromatin subfamily A member 4 (Homo sapiens, UniProt P51532); assay: Binding affinity to human SMARCA4 (A1448 to S1575 residues) expressed in bacterial expression system by BROMOScan assay

Kd [1]: > 5000 nM | Selectivity Index [2]: > 50 | Kd [3]: 2 nM | Selectivity Index [4]: > 50 | Kd [5]: > 5000 nM | Kd [6]: 2.1 nM | Kd [7]: > 5000 nM | concentration at 6 h [8]: 7360 ng/mL | Kd [10]: > 5000 nM | Kd [11]: > 5000 nM | Kd [12]: > 5000 nM | Kd [14]: 570 nM | Selectivity Index [15]: > 50 | Selectivity Index [16]: > 20 | Kd [17]: > 5000 nM | IC50 [18]: 7 nM | Kd [19]: > 5000 nM | Selectivity Index [20]: > 50 | Selectivity Index [21]: > 50 | Kd [22]: > 5000 nM | Selectivity Index [23]: > 50 | Selectivity Index [24]: > 50 | Kd [25]: 0.8 nM | Kd [26]: 0.6 nM | Kd [27]: > 5000 nM
SMILES: COc1cc2c(cc1-c1c(C)noc1C)[nH]c1nc(C)nc(Nc3cc(C4CC4)nn3C)c12
inhibition in vivo at 25 mg/kg [9]: 67.6% | inhibition in vivo at 50 mg/kg [13]: 77.3%
